CASP6 VEID inh: inhibitors of human caspase-6; P55212; purified caspase-6, Z-VEID-R110 cleavage fluorescence; inhibition, % at 12.5 µM; actives 0.53% (n = 350,000); AID 686996;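 active means mean inhibition across replicates at least about 35%, with every replicate also reaching that limit, limit read from the data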;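 further: 0% = median of neutral control wells and 100% = no fluorescence left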
TDP2 absorb: blocks human TDP2 phosphodiesterase activity | recombinant TDP2, T5PNP hydrolysis, p-nitrophenol absorbance 415 nm | inhibition, % at 12.8 µM | actives 0.34% (n = 370,000);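 active means inhibition above the mean of all tested compounds plus 3 SD, set per campaign, cut at about 25% in these data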;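 further: 0% = DMSO with enzyme and 100% = buffer with substrate but no TDP2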
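Material: recombinant human TDP2; quantity: TDP2 enzyme at 120 nM final; medium: Tris-HCl pH 7.5 with MgCl2; compound: single concentration, 12.8 µM nominal, with 1% DMSO; incubation: 2 h enzyme incubation at 37 °C; signal: epi absorbance; measure: percent inhibition; benchmarks: high control without enzyme, low control DMSO plus TDP2; repeats: singlicate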
UHRF1 MBD2 ctr: UHRF1 methyl-DNA binding inhibition. Q96T88. UHRF1 binding to methylated oligo, TR-FRET. inhibition, % at 4.4 µM. actives 0.75% (n = 370,000). AID 687016; in the data active means inhibition above about 21%;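 further: UHRF1 SRA domain binding a hemimethylated CpG hairpin DNA probe; 0% = median of test compound wells and 100% = reference inhibitor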
LEDGF integ inh: blocks HIV-1 LEDGF/p75-dependent DNA integration; actives 0.64% (n = 370,000); TR-FRET IN-LEDGF/p75 DNA integration, Eu/Cy5; AID 743269; inhibition, % at 3.7 µM;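 active means inhibition above the screen-wide mean plus 3 SD, cut at about 13% in these data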;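 further: signal is the Cy5 over europium emission ratio at 671 and 618 nm; 0% = plate median of compound wells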
MBD2 DNA inh: MBD2-methylated oligo binding inhibition; TR-FRET, MBD2 binding to methylated oligonucleotide; inhibition, % at 4.4 µM; actives 0.31% (n = 370,000); in the data active means inhibition above about 13%
NSD2 HMT inh: inhibitors of human histone methyltransferase NSD2; O96028; actives 0.54% (n = 310,000); inhibition, % at 12.5 µM; NSD2 peptide methylation, AlphaScreen, 120 min; in the data active means inhibition above about 50%
* = called active by the depositor; x = no result shown. Hits are enriched below; roughly 1.9% of the tested compounds scored in any of these assays.

SMILES	CASP6 VEID inh	TDP2 absorb	UHRF1 MBD2 ctr	LEDGF integ inh	MBD2 DNA inh	NSD2 HMT inh
CN1CCN(C(=O)OC2CC3CC2[C@H]2CCCCN2C3=O)CC1 (stereo partly drawn)	-6.2	6.8	21.1*	0.8	2.4	x
O=C1NC(Cc2ccc(O)cc2)c2nc3ccc(Br)cc3c(=O)n2-c2ncccc21 (stereo not drawn)	40.5*	10.8	-2.7	3.5	-7.2	x
CC(C)Oc1ccc2ccccc2c1CNC[C@H]1O[C@@H](n2cnc(C(N)=O)n2)[C@H](O)[C@@H]1O	-3.5	-0.2	43.9*	2.9	5.6	x
OC12CC3C[C@H](C1)C(N1CCOCC1)[C@@H](C3)C2 (stereo partly drawn)	-2.5	-8.9	52.1*	-3.9	2.0	0.5
O=[N+]([O-])c1ccccc1/C=C\C=N\N1CCN(c2ccccc2)CC1	0.9	-12.3	-0.3	-0.4	2.6	92.9*
COC(=O)c1ccccc1NC(=O)c1cc(-c2ccco2)on1	65.9*	0.5	0.3	-3.9	2.4	2.3
CSCC[C@H](NS(=O)(=O)c1ccc(C(C)=O)cc1)c1nnc2ccccn12	36.7*	7.8	11.6	3.5	-0.7	20.7
C[C@H](CO)N1C[C@H](C)[C@H](CN(C)S(=O)(=O)c2ccc(Cl)cc2)Oc2c(NC(=O)Nc3ccc(F)cc3)cccc2C1=O	4.8	x	x	x	x	x
COc1ccccc1NC(=O)c1ccc(NC(=O)CN2CCN(C(=O)c3ccco3)CC2)cc1	2.2	6.0	-2.0	4.0	0.6	-6.9
O=C(CCn1c(=O)oc2ccccc21)Nc1ccccc1	x	4.6	-0.1	-0.7	1.6	-1.9
Cc1ccc(CNCCNCCO)s1	-8.3	-10.8	22.2*	-4.3	12.0	-2.3
C[C@H](CO)N1C[C@H](C)[C@H](CN(C)C(=O)Nc2ccccc2)Oc2c(NC(=O)C3CCCCC3)cccc2C1=O	0.3	x	x	x	x	x
CC1(C(=O)NNC(=O)c2ccc(=O)oc2)CC1Br (stereo not drawn)	41.5*	5.8	4.6	7.4	-1.1	7.4
O=C(N[C@@H](Cc1ccccc1)C(=O)O)c1ccc(C(F)(F)F)cc1	2.9	-10.8	5.6	-2.0	0.8	x
CC(=O)c1ccc(S(=O)(=O)N2CCN(C(=O)c3ccc(-n4cncn4)c([N+](=O)[O-])c3)CC2)cc1	53.9*	-1.2	0.5	2.5	-4.7	1.4
CO[C@@H]1CN(C)C(=O)c2ccc(NS(=O)(=O)c3ccc(F)cc3)cc2OC[C@@H](C)N(C(=O)NC(C)C)C[C@H]1C	-0.8	x	x	x	x	x
Cc1ccc(S(=O)(=O)Nc2cccc3c2O[C@@H](CN(C)C(=O)NC2CCCCC2)[C@H](C)CN([C@@H](C)CO)C3=O)cc1	-2.9	x	x	x	x	x
CCO/C=C1/C(=O)N(Cc2ccccc2)C(=O)c2ccccc21	93.8*	18.2	-1.5	5.5	-2.0	4.0
O=C(COC(=O)CCc1c[nH]c2ccccc12)NCc1ccc2c(c1)OCO2	3.0	-0.6	64.3*	3.4	-0.8	1.2
CO[C@H]1CN(C)C(=O)c2ccc(NC(=O)Cc3ccccc3)cc2OC[C@H](C)N(C)C[C@H]1C	0.7	x	x	x	x	x
COc1ccc(-c2ccc([C@H]3[C@@H](CO)N4C(=O)CN(C(=O)c5ccccc5)C[C@@H]34)cc2)cc1	-2.8	x	x	x	x	x
COc1cc(/C=C2\SC(=Nc3ccc(Cl)c(C(=O)O)c3)NC2=O)c(Br)c(Br)c1O	35.4*	6.5	-4.7	-0.4	-11.1	47.7
C[C@@H]1CN([C@H](C)CO)C(=O)c2cc(NC(=O)NC3CCCCC3)ccc2O[C@@H]1CN(C)S(=O)(=O)c1ccc(Cl)cc1	0.9	x	x	x	x	x
CC1(C)COC(/C=C/c2cccc([N+](=O)[O-])c2)=N1	46.1*	-10.2	0.8	0.4	3.7	-3.7
Cc1ccc(N(CC(=O)NN=C2CCN(C)CC2)S(=O)(=O)c2ccc(C)cc2)cc1	2.6	-1.1	2.1	-1.7	1.4	-2.2
SMILES	CASP6 VEID inh	TDP2 absorb	UHRF1 MBD2 ctr	LEDGF integ inh	MBD2 DNA inh	NSD2 HMT inh
CC(C)n1c2ccccc2c2cc([N+](=O)[O-])ccc21	1.8	0.3	-3.2	0.6	5.6	-0.1
C[C@@H]1CN([C@@H](C)CO)C(=O)c2ccccc2-c2ccccc2CO[C@H]1CN(C)S(=O)(=O)c1ccc([N+](=O)[O-])cc1	0.3	x	x	x	x	x
C[C@@H]1CN([C@@H](C)CO)S(=O)(=O)c2ccc(Br)cc2O[C@H]1CN(C)C(=O)Nc1ccc2c(c1)OCO2	1.9	7.0	56.1*	-1.4	-5.7	x
Cc1ccc(-n2nc(C)c3c2OC(N)=C(C#N)C3c2ccc(C)o2)cc1 (stereo not drawn)	5.3	-1.7	-7.4	8.6	-4.7	x
Cn1c(SCC(=O)c2ccc(O)c(O)c2)nnc1-c1cccs1	40.4*	5.5	5.2	-4.0	-3.0	16.4
CCOC(=O)C1=CN(Cc2ccco2)S(=O)(=O)N(C)C1CC (stereo not drawn)	8.1	6.3	22.1*	6.0	1.6	x
CCOc1cc(C(N)=O)cc(Cl)c1OCc1ccccc1	-2.6	13.8	-0.1	0.2	0.5	-4.1
CO[C@H]1CN(C)C(=O)c2cc(NS(C)(=O)=O)ccc2OC[C@H](C)N(C(=O)C2CCOCC2)C[C@@H]1C	-2.4	x	x	x	x	x
Cc1ccc(C(=O)O)cc1-c1ccc(/C=C2\SC(=O)N(CC(=O)Nc3ccccc3)C2=O)o1	35.2*	11.7	22.3*	3.0	5.9	18.6
O=C(O)c1ccc(/C=N/NC(=O)c2ccc(F)cc2)cc1	2.3	2.0	-0.1	1.0	-4.6	-0.2
Cc1cccc(N2CC(C(=O)Nc3ccc(S(=O)(=O)N4CCCCC4)cc3)CC2=O)c1C (stereo not drawn)	3.5	-8.4	1.1	-3.3	4.8	x
CCOc1cc(/C=C(/NC(C)=O)C(=O)O)cc(Cl)c1OCc1cccc(Br)c1	39.1*	5.3	5.5	0.1	1.2	12.4
CCCn1nc([N+](=O)[O-])c(C(C#N)c2nc3ccccc3s2)c(Cl)c1=O (stereo not drawn)	x	3.6	-3.3	-0.5	-1.2	51.7*
CCCC(=O)Nc1nc(-c2ccc(Cl)s2)cs1	-4.3	-1.2	2.9	-2.1	3.0	2.4
O=[N+]([O-])c1cc(O)c2ncccc2c1	46.9*	-4.8	1.8	0.5	-6.5	21.7
CCn1cc(C(=O)O)c(=O)c2cc(F)c(N3CCN(C(=S)NC(=O)c4ccccc4Br)CC3)cc21	36.0*	-7.4	0.4	-0.1	1.9	0.9
COc1ccc(CNC(=O)C[C@@H]2C=C[C@H](NC(=O)CN(C)C)[C@@H](CO)O2)cc1	-0.2	x	x	x	x	x
Clc1cccc(Cc2c(C3CCCCC3)nc3c4ccccc4ccn23)c1	-2.6	6.9	24.1*	5.5	2.9	x
CN1CCN(S(=O)(=O)c2ccc(NC(=O)COc3ccccc3)cc2)CC1	-1.9	4.3	15.0	-1.9	7.2	x
